Active and inactive are the calls of the source. The calls are words filed in the database; no cut-off is given here.
Experiments:
MV4-11 [1] = assay: Antitumor activity against human MV4-11 cells xenografted in nu/nu mouse assessed as tumor growth inhibition at 50 mg/kg, iv qd measured on day 21 relative to vehicle-treated control; format: functional; conditions: MV4-11, iv, 504 h, read-out: TGI
How it was run: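 Female nu/nu mice bearing MV4-11 xenografts; dosing began once tumors reached 200 mm3. Given iv once daily for 21 days, with a vehicle-only group. Body weight and tumor size tracked relative to initial values, set as 100%. Tumors weighed at the end of the 22-day treatment period.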

[2] = molecular target: Receptor-type tyrosine-protein kinase FLT3 (Homo sapiens) (UniProt P36888); conditions: 1 uM
[3] = molecular target: Receptor-type tyrosine-protein kinase FLT3 (Homo sapiens) (UniProt P36888); conditions: 1 uM; remark: listed apart in the source
[4] = molecular target: Receptor-type tyrosine-protein kinase FLT3 (Homo sapiens) (UniProt P36888); conditions: 1 uM; remark: listed apart in the source
MV4-11 [5] = assay: Induction of apoptosis in human MV4-11 cells assessed as late apoptotic cells at 2 uM after 24 hrs by annexin V-FITC/propidium iodide staining-based flow cytometric method (reference value: 2.54%); format: functional
MV4-11 [6] = assay: Induction of apoptosis in human MV4-11 cells assessed as early apoptotic cells at 2 uM after 24 hrs by annexin V-FITC/propidium iodide staining-based flow cytometric method (reference value: 3.54%); format: functional
MV4-11 [7] = assay: Growth inhibition of human MV4-11 cells after 72 hrs by CellTiter-Glo assay; format: functional, cell-based; conditions: MV4-11, 72 h
How it was run: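 MV4-11 cells grown in IMDM with 10% FBS, 2% L-glutamine and 1% pen/strep at 37 °C, 5% CO2. Seeded at 10000 cells/well and exposed to compound at various concentrations for 72 h. Viability read by CellTiter-Glo luminescence.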

[8] = molecular target: Receptor-type tyrosine-protein kinase FLT3 (Homo sapiens) (UniProt P36888); conditions: 1 uM; remark: listed apart in the source
MV4-11 [9] = assay: Cell cycle arrest in human MV4-11 cells assessed as accumulation at G0/G1 phase at 0.2 uM after 24 hrs by propidium iodide/BrdU staining-based flow cytometric method; format: functional
How it was run: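 Cells treated with compound for 24 h, then fixed. Double-stained with propidium iodide and BrdU for flow cytometric analysis of cell cycle distribution.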

[10] = molecular target: ALK tyrosine kinase receptor (Homo sapiens, UniProt Q9UM73); assay: Inhibition of human ALK using poly[Glu:Tyr] (4:1) as substrate preincubated for 20 mins followed by [gamma-33P]-ATP addition measure after 120 mins by filter binding method
ALK tyrosine kinase receptor, sequence (Q9UM73 whole entry): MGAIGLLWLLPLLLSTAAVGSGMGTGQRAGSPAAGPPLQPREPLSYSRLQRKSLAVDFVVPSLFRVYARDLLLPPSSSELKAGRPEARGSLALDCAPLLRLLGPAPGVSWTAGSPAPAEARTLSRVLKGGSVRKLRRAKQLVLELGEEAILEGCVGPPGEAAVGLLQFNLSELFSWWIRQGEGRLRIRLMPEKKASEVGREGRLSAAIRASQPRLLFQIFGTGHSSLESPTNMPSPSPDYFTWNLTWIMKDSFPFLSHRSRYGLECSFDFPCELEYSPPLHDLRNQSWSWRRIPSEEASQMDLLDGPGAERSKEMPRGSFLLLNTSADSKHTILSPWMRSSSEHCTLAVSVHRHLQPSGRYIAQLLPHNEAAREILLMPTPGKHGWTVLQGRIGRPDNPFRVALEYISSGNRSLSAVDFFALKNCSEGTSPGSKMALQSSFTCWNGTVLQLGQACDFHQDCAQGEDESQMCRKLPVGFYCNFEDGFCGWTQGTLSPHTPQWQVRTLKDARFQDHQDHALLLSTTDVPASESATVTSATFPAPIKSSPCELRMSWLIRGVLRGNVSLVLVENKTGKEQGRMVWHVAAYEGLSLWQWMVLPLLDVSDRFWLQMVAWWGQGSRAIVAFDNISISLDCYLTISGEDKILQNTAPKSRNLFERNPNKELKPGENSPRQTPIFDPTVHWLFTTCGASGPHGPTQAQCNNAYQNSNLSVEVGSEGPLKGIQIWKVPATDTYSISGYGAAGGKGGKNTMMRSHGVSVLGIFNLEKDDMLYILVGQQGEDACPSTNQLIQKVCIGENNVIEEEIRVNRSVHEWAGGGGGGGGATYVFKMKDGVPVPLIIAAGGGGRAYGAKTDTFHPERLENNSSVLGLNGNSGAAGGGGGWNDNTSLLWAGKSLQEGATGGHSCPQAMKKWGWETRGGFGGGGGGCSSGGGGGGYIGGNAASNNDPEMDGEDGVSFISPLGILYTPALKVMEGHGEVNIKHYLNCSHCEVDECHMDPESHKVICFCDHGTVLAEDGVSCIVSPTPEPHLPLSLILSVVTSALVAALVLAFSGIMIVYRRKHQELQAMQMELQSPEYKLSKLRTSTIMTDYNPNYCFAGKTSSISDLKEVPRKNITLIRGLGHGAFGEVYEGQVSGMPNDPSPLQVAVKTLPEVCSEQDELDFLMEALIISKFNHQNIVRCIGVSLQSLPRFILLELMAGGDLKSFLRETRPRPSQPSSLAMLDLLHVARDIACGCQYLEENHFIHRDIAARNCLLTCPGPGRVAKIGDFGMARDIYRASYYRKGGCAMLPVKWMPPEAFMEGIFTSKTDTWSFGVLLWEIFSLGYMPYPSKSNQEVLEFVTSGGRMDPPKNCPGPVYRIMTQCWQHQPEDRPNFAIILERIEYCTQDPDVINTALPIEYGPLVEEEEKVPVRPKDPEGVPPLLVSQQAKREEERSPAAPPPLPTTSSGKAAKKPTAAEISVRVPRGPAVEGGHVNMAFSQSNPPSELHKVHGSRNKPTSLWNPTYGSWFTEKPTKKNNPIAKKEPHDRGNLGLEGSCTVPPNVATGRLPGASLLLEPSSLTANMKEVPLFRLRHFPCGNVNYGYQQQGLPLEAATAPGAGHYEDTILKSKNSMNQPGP
How it was run: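 Compound in DMSO was added to the kinase mixture for 20 min at room temperature. The reaction was started with 10 μM [γ-33P]ATP and run 120 min at 25 °C.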

[11] = molecular target: Cyclin-dependent kinase 4/cyclin D1 (Homo sapiens, UniProt P11802); assay: Inhibition of human CDK4/Cyclin D1 using RB protein as substrate preincubated for 20 mins followed by [gamma-33P]-ATP addition measure after 120 mins by filter binding method; format: protein-complex assay
Cyclin-dependent kinase 4/cyclin D1, sequence (P11802 whole entry): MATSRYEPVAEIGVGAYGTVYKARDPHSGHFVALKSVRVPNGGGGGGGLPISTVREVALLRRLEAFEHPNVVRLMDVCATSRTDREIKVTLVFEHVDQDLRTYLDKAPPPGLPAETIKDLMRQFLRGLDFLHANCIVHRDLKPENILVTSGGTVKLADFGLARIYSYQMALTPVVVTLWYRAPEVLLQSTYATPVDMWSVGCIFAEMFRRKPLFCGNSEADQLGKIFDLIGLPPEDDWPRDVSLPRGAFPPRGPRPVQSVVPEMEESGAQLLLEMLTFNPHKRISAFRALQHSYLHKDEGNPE
Cyclin-dependent kinase 4/cyclin D1, sequence (P24385 whole entry, further chain): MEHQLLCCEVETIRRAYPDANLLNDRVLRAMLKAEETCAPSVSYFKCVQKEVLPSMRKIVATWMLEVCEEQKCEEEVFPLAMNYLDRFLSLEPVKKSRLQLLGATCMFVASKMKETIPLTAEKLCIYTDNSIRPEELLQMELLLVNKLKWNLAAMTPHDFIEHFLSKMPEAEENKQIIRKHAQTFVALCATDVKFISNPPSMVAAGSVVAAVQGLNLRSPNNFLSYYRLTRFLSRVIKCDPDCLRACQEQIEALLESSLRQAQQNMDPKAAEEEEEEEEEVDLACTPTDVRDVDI
How it was run: (§1)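 Compound preincubated with kinase 20 min at room temperature. Reaction started with 10 μM [γ-33P]ATP and run 120 min at 25°C. Filter-binding read-out, curve-fitted IC50; mean ± SD of three independent experiments.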

[12] = molecular target: T1, Receptor-type tyrosine-protein kinase FLT3 (Homo sapiens, UniProt P36888); assay: Inhibition of human FLT3 using EAIYAAPFAKKK as substrate preincubated for 20 mins followed by [gamma-33P]-ATP addition measure after 120 mins by filter binding method
T1 sequence (P36888 whole entry): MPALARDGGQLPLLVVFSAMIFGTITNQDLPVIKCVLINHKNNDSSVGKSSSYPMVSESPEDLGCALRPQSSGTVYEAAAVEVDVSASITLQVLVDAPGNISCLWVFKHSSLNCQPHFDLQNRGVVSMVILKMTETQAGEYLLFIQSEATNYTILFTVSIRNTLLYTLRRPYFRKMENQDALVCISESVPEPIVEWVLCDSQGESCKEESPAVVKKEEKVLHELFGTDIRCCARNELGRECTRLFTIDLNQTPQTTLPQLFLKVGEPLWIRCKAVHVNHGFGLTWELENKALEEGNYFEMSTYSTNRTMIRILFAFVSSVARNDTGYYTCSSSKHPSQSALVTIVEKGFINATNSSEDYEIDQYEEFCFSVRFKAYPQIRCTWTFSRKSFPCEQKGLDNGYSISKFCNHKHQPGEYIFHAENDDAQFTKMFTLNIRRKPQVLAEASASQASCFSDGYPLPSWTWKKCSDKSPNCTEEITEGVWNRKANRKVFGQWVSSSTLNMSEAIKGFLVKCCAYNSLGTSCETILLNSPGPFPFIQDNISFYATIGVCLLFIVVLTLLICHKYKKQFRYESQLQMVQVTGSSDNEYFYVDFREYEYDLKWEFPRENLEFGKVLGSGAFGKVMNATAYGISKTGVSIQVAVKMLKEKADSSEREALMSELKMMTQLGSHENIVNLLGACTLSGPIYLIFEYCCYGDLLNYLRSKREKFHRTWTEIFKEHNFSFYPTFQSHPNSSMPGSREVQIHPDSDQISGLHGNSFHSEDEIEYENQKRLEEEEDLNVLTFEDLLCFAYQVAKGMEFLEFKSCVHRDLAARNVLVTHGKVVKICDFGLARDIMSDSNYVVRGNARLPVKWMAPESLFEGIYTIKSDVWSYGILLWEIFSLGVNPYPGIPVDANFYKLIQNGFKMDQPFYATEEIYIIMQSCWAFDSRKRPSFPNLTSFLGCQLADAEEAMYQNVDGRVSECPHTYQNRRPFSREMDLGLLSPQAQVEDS
How it was run: (§2)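 Compound preincubated with kinase 20 min at room temperature. Filter-binding read-out, curve-fitted IC50; mean ± SD of three independent experiments.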

NCI-H82 = assay: Growth inhibition of human NCI-H82 cells after 72 hrs by CellTiter-Glo assay; format: functional; conditions: NCI-H82, 72 h
MGC-803 = assay: Growth inhibition of human MGC803 cells after 72 hrs by CellTiter-Glo assay; format: functional; conditions: MGC-803, 72 h
HCT-116 = assay: Growth inhibition of human HCT116 cells after 72 hrs by CellTiter-Glo assay; format: functional; conditions: HCT-116, 72 h
CDK2/Cyclin A1 = CDK2/Cyclin A1 (Homo sapiens, UniProt P24941); assay: Inhibition of human CDK2/Cyclin A1 using histone H1 as substrate preincubated for 20 mins followed by [gamma-33P]-ATP addition measure after 120 mins by filter binding method; format: protein-complex assay; how it was run: as §2
MCF7 = assay: Growth inhibition of human MCF7 cells after 72 hrs by CellTiter-Glo assay; format: functional; conditions: MCF7, 72 h
CDK6/cyclin D1 = CDK6/cyclin D1 (Homo sapiens, UniProt Q00534); assay: Inhibition of human CDK6/Cyclin D1 using RB protein as substrate preincubated for 20 mins followed by [gamma-33P]-ATP addition measure after 120 mins by filter binding method; format: protein-complex assay; how it was run: as §1
CDK6/cyclin D1, sequence (P24385 whole entry): as the sequence (P24385 whole entry, further chain) above
CDK6/cyclin D1, sequence (Q00534 whole entry): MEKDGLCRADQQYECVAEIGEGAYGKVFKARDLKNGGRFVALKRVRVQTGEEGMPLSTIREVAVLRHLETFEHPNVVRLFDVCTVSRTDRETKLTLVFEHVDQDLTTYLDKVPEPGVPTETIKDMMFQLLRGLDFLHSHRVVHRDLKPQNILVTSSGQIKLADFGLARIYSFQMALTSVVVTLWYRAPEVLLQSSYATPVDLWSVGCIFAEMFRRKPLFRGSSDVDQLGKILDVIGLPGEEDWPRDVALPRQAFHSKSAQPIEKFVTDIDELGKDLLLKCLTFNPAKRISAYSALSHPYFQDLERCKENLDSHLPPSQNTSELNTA

RS4-11 = assay: Growth inhibition of human RS4:11 cells after 72 hrs by CellTiter-Glo assay; format: functional; conditions: RS4-11, 72 h

Row | inhibition [2] | inhibition [3] | inhibition [4] | IC50 (MV4-11 [7]) | inhibition [8] | IC50 [10] | IC50 [11] | IC50 [12] | GI50 (NCI-H82) | GI50 (MGC-803) | GI50 (HCT-116) | IC50 (CDK2/Cyclin A1) | GI50 (MCF7) | IC50 (CDK6/cyclin D1) | GI50 (RS4-11) | SMILES | inhibition in vivo at 50 mg/kg (MV4-11 [1]) | Activity (MV4-11 [5]) | Activity (MV4-11 [6]) | Activity (MV4-11 [9])
1 | – | – | – | – | – | – | – | – | – | – | – | – | – | – | – | Nc1ccn([C@@H]2O[C@H](CO)[C@@H](O)[C@@H]2O)c(=O)n1 [CYTARABINE] | 61.9% | – | – | –
2 | Active | Active | Active | 4 nM | Active | – | – | – | – | – | – | – | – | – | – | CNC(=O)c1cc(Oc2ccc(NC(=O)Nc3ccc(Cl)c(C(F)(F)F)c3)cc2)ccn1 [SORAFENIB] | – | 23.97% | 51.35% | Active
3 | – | – | – | 19 nM | – | 94.1 nM | 3.33 to 5.57 nM | 0.438 to 0.6 nM | 170 nM | 160 nM | 370 nM | 5.85 to 9.47 nM | 620 nM | 4.24 to 4.5 nM | 130 nM | CN1CCN(Cc2ccc(NC(=O)c3n[nH]cc3Nc3ncnc4sccc34)cc2)CC1 | – | – | – | –

Reference: ChEMBL document CHEMBL4052828, “Discovery of 4-((7H-Pyrrolo[2,3-d]pyrimidin-4-yl)amino)-N-(4-((4-methylpiperazin-1-yl)methyl)phenyl)-1H-pyrazole-3-carboxamide (FN-1501), an FLT3- and CDK-Kinase Inhibitor with Potentially High Efficiency against Acute Myelocytic Leukemia” (J Med Chem, 2018)
